{
  "source": "ChEMBL document CHEMBL2146366",
  "about": "“Discovery of microsomal triglyceride transfer protein (MTP) inhibitors with potential for decreased active metabolite load compared to dirlotapide” (Bioorg Med Chem Lett, 2011)",
  "key": {"[1]": {"system": "Rattus norvegicus", "assay": "Antiobesity activity in high fat diet-induced obese Sprague-Dawley rat assessed as reduction of food intake at 10 mg/kg, po administered daily for 3 days relative to dirlotapide", "type": "functional", "set-up": "scale not given: the % may be the effect or the level left", "procedure,_shortened": "(§1)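 Male Sprague–Dawley rats (~300 g, n = 5 per group) were acclimatized for seven days to a high-fat diet (45% kcal from fat). They received three consecutive daily oral gavage doses 1.5 h before the dark cycle. Vehicle was SEDDS:H2O 10:90, with SEDDS made of Miglyol 812 10%, triacetin 30%, polysorbate 80 20% and Capmul MCM 30%. Food intake was recorded during dosing, and liver TG was measured afterwards, both against vehicle.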"}, "[2]": {"system": "Rattus norvegicus", "assay": "Antiobesity activity in high fat diet-induced obese Sprague-Dawley rat assessed as reduction of food intake at 3 mg/kg, po administered daily for 3 days relative to dirlotapide", "type": "functional", "set-up": "scale not given: the % may be the effect or the level left", "procedure,_shortened": "as §1"}, "[3]": {"system": "Rattus norvegicus", "assay": "Antiobesity activity in high fat diet-induced obese Sprague-Dawley rat assessed as reduction in body weight at 3 mg/kg, po administered daily for 3 days relative to dirlotapide", "type": "functional", "set-up": "scale not given: the % may be the effect or the level left"}, "[4]": {"system": "Rattus norvegicus", "assay": "Antiobesity activity in high fat diet-induced obese Sprague-Dawley rat assessed as reduction in body weight at 30 mg/kg, po administered daily for 3 days relative to dirlotapide", "type": "functional", "set-up": "scale not given: the % may be the effect or the level left"}, "[5]": {"system": "Rattus norvegicus", "assay": "Antiobesity activity in po dosed high fat diet-induced obese Sprague-Dawley rat assessed as reduction of reduction of triglyceride accumulation in liver administered daily for 3 days", "type": "functional", "conditions": "72 h, read-out: MED", "procedure,_shortened": "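Male Sprague–Dawley rats (about 300 g; n = 5 per group) were acclimatized for seven days to a high-fat diet (45% kcal from fat). They received three consecutive daily oral gavage doses in SEDDS:H₂O 10:90 vehicle 1.5 h before the dark cycle. Food intake was recorded, and liver TG was then measured against the vehicle group.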"}, "[6]": {"system": "Rattus norvegicus", "assay": "Antiobesity activity in high fat diet-induced obese Sprague-Dawley rat assessed as reduction of food intake at 10 mg/kg, po administered with 25% SDD formulation daily for 3 days relative to dirlotapide", "type": "functional", "set-up": "scale not given: the % may be the effect or the level left", "procedure,_shortened": "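Three-day oral dosing study in male Sprague–Dawley rats (~300 g, n = 5 per group) fed a high-fat diet (45% kcal from fat). Animals received daily gavage doses 1.5 h before the dark cycle. Compound was given as a spray-dried dispersion made by spray drying compound with hydroxypropylmethylcellulose acetate succinate. Food intake was recorded during dosing and liver TG measured afterwards, both against vehicle.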"}, "[7]": {"system": "Rattus norvegicus", "assay": "Antiobesity activity in high fat diet-induced obese Sprague-Dawley rat assessed as reduction in body weight at 10 mg/kg, po administered with 25% SDD formulation daily for 3 days relative to dirlotapide", "type": "functional", "set-up": "scale not given: the % may be the effect or the level left"}, "[8]": {"system": "Canis familiaris", "assay": "Drug metabolism in beagle dog assessed as formation of N-(2-((4-fluorobenzyl)(methyl)amino)-2-oxo-1-phenylethyl)-2-(4'-(1-hydroxy-2-methylpropan-2-yl)biphenyl-2-ylcarboxamido)quinoline-6-carboxamide at 2.5 mg/kg, po administered as single dose", "type": "ADME, organism-based, Canis lupus familiaris", "set-up": "dose 2.5 mg/kg, route oral", "conditions": "in vivo"}, "[9]": {"system": "Rattus norvegicus", "assay": "Toxicity in high fat diet-induced obese Sprague-Dawley rat assessed as change in serum ALT level at 10 mg/kg, po qd for 7 days relative to control", "type": "organism-based", "set-up": "dose 10 mg/kg, route oral", "conditions": "in vivo, 168 h", "procedure,_shortened": "(§2)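 Seven-day study in high-fat-diet rats. Compound was given once daily by mouth as a spray-dried dispersion, with vehicle controls. Serum ALT was measured alongside food intake, body weight, liver TG and systemic exposure (AUC). ALT is expressed as % change versus vehicle, with significance set at P ≤ 0.05.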"}, "[10]": {"system": "Rattus norvegicus", "assay": "Toxicity in high fat diet-induced obese Sprague-Dawley rat assessed as change in serum ALT level at 30 mg/kg, po qd for 7 days relative to control", "type": "organism-based", "set-up": "dose 30 mg/kg, route oral", "conditions": "in vivo, 168 h", "procedure,_shortened": "as §2"}, "[11]": {"assay": "AUC in high fat diet-induced obese Sprague-Dawley rat at 10 mg/kg, po qd for 7 days", "type": "ADME, organism-based", "set-up": "dose 10 mg/kg, route oral", "conditions": "plasma", "procedure,_shortened": "(§3)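 Seven-day rat study: once-daily oral dosing at 3, 10 or 30 mg/kg, with 1, 3 and 100 mg/kg also used for one series. Compounds were given as spray-dried dispersions in hydroxypropylmethylcellulose acetate succinate. Food intake, body weight, liver TG and serum ALT were measured against vehicle. Systemic exposure was reported as AUC (ng h/mL). Significance versus vehicle was set at P ≤ 0.05.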"}, "[12]": {"assay": "Oral bioavailability in rat at 30 mg/kg", "type": "ADME, organism-based", "conditions": "in vivo"}, "[13]": {"assay": "Oral bioavailability in beagle dog at 2.5 mg/kg", "type": "ADME, organism-based, Canis lupus familiaris", "conditions": "in vivo"}, "[14]": {"system": "Rattus norvegicus", "assay": "Drug metabolism in rat assessed as formation of N-(2-((4-fluorobenzyl)(methyl)amino)-2-oxo-1-phenylethyl)-2-(4'-(1-hydroxy-2-methylpropan-2-yl)biphenyl-2-ylcarboxamido)quinoline-6-carboxamide at 30 mg/kg, po administered as single dose", "type": "ADME, organism-based", "set-up": "dose 30 mg/kg, route oral", "conditions": "in vivo"}, "[15]": {"system": "Rattus norvegicus", "assay": "Antiobesity activity in high fat diet-induced obese Sprague-Dawley rat assessed as reduction of triglyceride accumulation in liver at 30 mg/kg, po qd for 7 days relative to control", "type": "functional", "set-up": "scale not given: the % may be the effect or the level left", "procedure,_shortened": "as §3"}, "[16]": {"system": "Rattus norvegicus", "assay": "Antiobesity activity in high fat diet-induced obese Sprague-Dawley rat assessed as reduction of triglyceride accumulation in liver at 10 mg/kg, po qd for 7 days relative to control", "type": "functional", "set-up": "scale not given: the % may be the effect or the level left", "procedure,_shortened": "as §3"}, "[17]": {"system": "Rattus norvegicus", "assay": "Antiobesity activity in high fat diet-induced obese Sprague-Dawley rat assessed as reduction of body weight at 10 mg/kg, po qd for 7 days relative to control", "type": "functional", "set-up": "scale not given: the % may be the effect or the level left", "procedure,_shortened": "as §3"}, "[18]": {"system": "Rattus norvegicus", "assay": "Antiobesity activity in high fat diet-induced obese Sprague-Dawley rat assessed as reduction of body weight at 3 mg/kg, po qd for 7 days relative to control", "type": "functional", "set-up": "scale not given: the % may be the effect or the level left", "procedure,_shortened": "as §3"}, "[19]": {"system": "Rattus norvegicus", "assay": "Antiobesity activity in high fat diet-induced obese Sprague-Dawley rat assessed as reduction of food intake at 30 mg/kg, po qd for 7 days relative to control", "type": "functional", "set-up": "scale not given: the % may be the effect or the level left", "procedure,_shortened": "as §3"}, "[20]": {"system": "Rattus norvegicus", "assay": "Antiobesity activity in high fat diet-induced obese Sprague-Dawley rat assessed as reduction of food intake at 10 mg/kg, po qd for 7 days relative to control", "type": "functional", "set-up": "scale not given: the % may be the effect or the level left", "procedure,_shortened": "as §3"}, "[21]": {"system": "Rattus norvegicus", "assay": "Antiobesity activity in high fat diet-induced obese Sprague-Dawley rat assessed as reduction in body weight at 100 mg/kg, po administered daily for 3 days relative to control", "type": "functional", "set-up": "scale not given: the % may be the effect or the level left"}, "[22]": {"system": "Rattus norvegicus", "assay": "Antiobesity activity in high fat diet-induced obese Sprague-Dawley rat assessed as reduction of food intake at 100 mg/kg, po administered daily for 3 days relative to control", "type": "functional", "set-up": "scale not given: the % may be the effect or the level left", "procedure,_shortened": "as §1"}, "[23]": {"system": "Rattus norvegicus", "assay": "Antiobesity activity in high fat diet-induced obese Sprague-Dawley rat assessed as triglyceride accumulation in liver at 3 mg/kg, po administered daily for 3 days relative to control", "type": "functional, organism-based", "set-up": "dose 3 mg/kg", "procedure,_shortened": "as §1"}, "[24]": {"system": "Rattus norvegicus", "assay": "Antiobesity activity in high fat diet-induced obese Sprague-Dawley rat assessed as triglyceride accumulation in liver at 1 mg/kg, po administered daily for 3 days relative to control", "type": "functional, organism-based", "set-up": "dose 1 mg/kg", "procedure,_shortened": "as §1"}, "[25]": {"system": "Rattus norvegicus", "assay": "Antiobesity activity in high fat diet-induced obese Sprague-Dawley rat assessed as reduction of food intake at 1 mg/kg, po administered daily for 3 days relative to control", "type": "functional", "set-up": "scale not given: the % may be the effect or the level left", "procedure,_shortened": "as §1"}, "[26]": {"system": "Rattus norvegicus", "assay": "Antiobesity activity in high fat diet-induced obese Sprague-Dawley rat assessed as reduction of triglyceride accumulation in liver at 10 mg/kg, po administered daily for 3 days relative to control", "type": "functional", "procedure,_shortened": "as §1"}, "[27]": {"assay": "Fraction unbound in human HepG2 cells by equilibrium dialysis", "type": "ADME, cell-based", "procedure,_shortened": "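Protein binding was measured by equilibrium dialysis under the conditions of the apoB secretion assay in human HepG2 cells, to give unbound fraction.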"}, "[28]": {"system": "Canis familiaris", "assay": "Drug metabolism in beagle dog assessed as formation of 2-(2'-(6-(2-((4-fluorobenzyl)(methyl)amino)-2-oxo-1-phenylethylcarbamoyl)quinolin-2-ylcarbamoyl)biphenyl-4-yl)-2-methylpropanoic acid at 2.5 mg/kg, po administered as single dose", "type": "ADME, organism-based, Canis lupus familiaris", "set-up": "dose 2.5 mg/kg, route oral", "conditions": "in vivo"}, "[29]": {"system": "Canis familiaris", "assay": "Drug metabolism in beagle dog assessed as formation of 2-(4'-tert-butylbiphenyl-2-ylcarboxamido)-N-(2-(methylamino)-2-oxo-1-phenylethyl)quinoline-6-carboxamide at 2.5 mg/kg, po administered as single dose", "type": "ADME, organism-based, Canis lupus familiaris", "set-up": "dose 2.5 mg/kg, route oral", "conditions": "in vivo"}},
  "note": "Activity calls are given as the source filed them. No cut-off for these calls is given here.",
  "data": [
    {"compound": "CN(Cc1ccc(F)cc1)C(=O)[C@@H](NC(=O)c1ccc2nc(NC(=O)c3ccccc3-c3ccc(C(C)(C)C)cc3)ccc2c1)c1ccccc1", "values": [
      {"measurement": "Activity", "setting": "[1]", "value": 46, "unit": "%"},
      {"measurement": "Activity", "setting": "[2]", "value": 6, "unit": "%"},
      {"measurement": "Activity", "setting": "[3]", "value": 10, "unit": "%"},
      {"measurement": "Activity", "setting": "[4]", "value": 75, "unit": "%"},
      {"measurement": "minimal effective dose", "setting": "[5]", "value": 3, "unit": "mg/kg"},
      {"measurement": "Activity", "setting": "[6]", "value": 8, "unit": "%"},
      {"measurement": "Activity", "setting": "[7]", "value": 32, "unit": "%"},
      {"measurement": "Drug metabolism", "setting": "[8]", "value": "Active"},
      {"measurement": "Activity", "setting": "[9]", "value": 143, "unit": "%"},
      {"measurement": "Activity", "setting": "[10]", "value": 237, "unit": "%"},
      {"measurement": "AUC at 168 h", "setting": "[11]", "value": 42, "unit": "ng·h/mL"},
      {"measurement": "bioavailability", "setting": "[12]", "value": "< 3", "unit": "%"},
      {"measurement": "bioavailability", "setting": "[13]", "value": "< 3", "unit": "%"},
      {"measurement": "Drug metabolism", "setting": "[14]", "value": "Active"},
      {"measurement": "Activity", "setting": "[15]", "value": 212, "unit": "%"},
      {"measurement": "Activity", "setting": "[16]", "value": 219, "unit": "%"},
      {"measurement": "Activity", "setting": "[17]", "value": 255, "unit": "%"},
      {"measurement": "Activity", "setting": "[18]", "value": 85, "unit": "%"},
      {"measurement": "Activity", "setting": "[19]", "value": 48, "unit": "%"},
      {"measurement": "Activity", "setting": "[20]", "value": 51, "unit": "%"},
      {"measurement": "Activity", "setting": "[21]", "value": 107, "unit": "%"},
      {"measurement": "Activity", "setting": "[22]", "value": 47, "unit": "%"},
      {"measurement": "Activity", "setting": "[23]", "value": "inactive"},
      {"measurement": "Activity", "setting": "[24]", "value": "inactive"},
      {"measurement": "Activity", "setting": "[25]", "value": 12, "unit": "%"},
      {"measurement": "Activity", "setting": "[26]", "value": "inactive"},
      {"measurement": "fraction unbound", "setting": "[27]", "value": 0.00063},
      {"measurement": "Drug metabolism", "setting": "[28]", "value": "Active"},
      {"measurement": "Drug metabolism", "setting": "[29]", "value": "Active"}
    ]}
  ]
}
